Measured values pooled from the literature.
Lines come from different studies, so protocols differ.
Target: Casein kinase II subunit alpha (CSNK2A1, Homo sapiens, UniProt P68400)

C[S+]([O-])c1ccc(-c2nc(-c3ccncc3)c(-c3ccc(F)cc3)[nH]2)cc1 (stereo not drawn)  remaining signal (cell-free assay; 0.5 µM): 86.2%
C[C@H](NC(=O)c1cnc2n1[C@](C)(Cc1ccc(C#N)cc1)C(=O)N2c1cc(Cl)c(F)c(Cl)c1)C(=O)NC1(c2ccccn2)CC1  remaining binding (cell-free assay; competition with immobilised ligand; 1 µM): 81%
CCCS(=O)(=O)Nc1ccc(F)c(C(=O)c2c[nH]c3ncc(-c4ccc(Cl)cc4)cc23)c1F  inhibition (enzyme activity; inhibitor; 1 µM): < 10%
Cc1cc(NC(=O)c2cccc3cc(-c4cccc5[nH]nc(N)c45)ccc23)ccc1F  activity vs control (enzyme activity; inhibitor; 0.1 µM): 109%
CN([C@@H]1CCc2c(CC(=O)O)c3ccccc3n2C1)S(=O)(=O)c1ccc(F)cc1  remaining binding (cell-free assay; competition with immobilised ligand; 1 µM): 82%
CC(C)(C)c1nc(-c2cccc(NS(=O)(=O)c3c(F)cccc3F)c2F)c(-c2ccnc(N)n2)s1  remaining activity (enzyme activity; inhibitor; radiometric; 1 µM): 85%
Cn1c2c(c3ccccc31)C(C#N)C(C)(C)NC2=O (stereo not drawn)  ΔTm (thermal stability; DSF; 10 µM): 0.8 °C
CN([C@@H]1CCc2c(CC(=O)O)c3cc(S(C)(=O)=O)ccc3n2C1)S(=O)(=O)c1ccc(F)cc1  remaining binding (cell-free assay; competition with immobilised ligand; 1 µM): 91%
COc1cc(/C=C/C(=O)CC(=O)/C=C/c2ccc(O)c(OC)c2)ccc1O  activity vs control (enzyme activity; inhibitor; 1 µM): 106%
O=C1CCc2cc(Nc3cc(OC4CCOCC4)c([N+](=O)[O-])cc3Cl)ccc2N1  remaining binding (cell-free assay; competition with immobilised ligand; 1 µM): 84%
CN(c1ncccc1CNc1nc(Nc2ccc3c(c2)CC(=O)N3)ncc1C(F)(F)F)S(C)(=O)=O  inhibition (enzyme activity; inhibitor; 1 µM): 50.7%
O=C(Nc1cnn(-c2csc(C(=O)NC3COC3)c2)c1)Nc1c(F)cccc1Cl  remaining activity (enzyme activity; inhibitor; 5 µM): 90.5%
Cn1c(=O)n(-c2ccc(C(C)(C)C#N)cc2)c2c3cc(-c4cnc5ccccc5c4)ccc3ncc21  remaining activity (enzyme activity; inhibitor; 10 µM): 79%
Cn1c2c(c3ccc(Cl)c(Cl)c31)C(C#N)C1(CCN(C(=O)OC(C)(C)C)CC1)NC2=O (racemic)  ΔTm (thermal stability; DSF; 10 µM): -0.1 °C
CCN(CC)CCNC(=O)c1c(C)[nH]c(/C=C2\C(=O)Nc3ccc(F)cc32)c1C  inhibition (enzyme activity; inhibitor; 0.3 µM): -7%
COc1cccc(CNC(=O)c2nc3scc(COCc4ccc(C(=O)O)cc4)c3c(=O)[nH]2)c1  remaining binding (cell-free assay; competition with immobilised ligand; 1 µM): 90.7%
CCC1(CC)NC(=O)c2c(c3ccc(Cl)c(Cl)c3n2C)C1C#N (stereo not drawn)  ΔTm (thermal stability; DSF; 10 µM): 0 °C
Cc1ccc(C(=O)Nc2ccc(CN3CCN(C)CC3)c(C(F)(F)F)c2)cc1C#Cc1cnc2cccnn12  remaining activity (enzyme activity; inhibitor; 23.5 nM): 98%
COc1cc(Nc2cnc(C#N)c(O[C@H](C)CN(C)C)n2)ncc1-c1cnn(C)c1  remaining activity (enzyme activity; inhibitor; radiometric; 10 µM): 87%
CC(C)(C)C(=O)c1sc(NC2CCCCC2)nc1N  remaining activity (enzyme activity; inhibitor; 10 µM): 118%
C#Cc1cccc(Nc2ncnc3cc(OCCOC)c(OCCOC)cc23)c1  remaining signal (cell-free assay; 0.5 µM): 78.9%
